How the values were obtained:
[1] = target: GTPase HRas (Homo sapiens) (UniProt P01112); assay: Inhibitory [3H]GDP concentration against oncogenic Ha-ras protein (p21 Leu-61)
Method in brief: (§1)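 Filter-binding competition: GDP-bound Ha-ras p21 (1 μM; 1 μg) with [3H]GDP (3 μM per footnote, 2 μM in methods) plus analogue over a concentration range, in 50 mM Tris-HCl pH 7.5, 10 mM DTT, 0.5 mM MgCl2, 100 mM NH4Cl, 5 mM EDTA, 45 min, 37 °C. Quenched with cold Mg2+, filtered through nitrocellulose, counted. Krel = [3H]GDP concentration/analogue concentration at 50% inhibition.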

[2] = target: GTPase HRas (Homo sapiens) (UniProt P01112); assay: Inhibitory [3H]GDP concentration against cellular p21 Ha-ras; method in brief: as §1

GTPase HRas (Homo sapiens), sequence (P01112 whole entry, looked up): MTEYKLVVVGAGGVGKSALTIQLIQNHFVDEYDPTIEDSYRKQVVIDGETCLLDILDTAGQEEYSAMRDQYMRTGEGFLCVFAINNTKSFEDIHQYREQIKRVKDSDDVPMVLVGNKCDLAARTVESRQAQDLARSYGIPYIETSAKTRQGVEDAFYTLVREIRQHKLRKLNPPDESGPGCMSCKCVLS

K rel [1] | K rel [2] | SMILES
1.1 | 1.19 | O=P(O)(O)OP(=O)(O)OP(=O)(O)OC[C@@H]1OC(n2cnc3c(O)nc(NCCCCc4ccccc4)nc32)[C@@H](O)[C@H]1O (stereo not given in full)
0.09 | 0.11 | O=P(O)(O)OP(=O)(O)OP(=O)(O)OC[C@@H]1OC(n2cnc3c(O)ncnc32)[C@@H](O)[C@H]1O (stereo not given in full)
0.85 | 0.85 | Nc1nc(O)c2ncn(C3OC(COP(=O)(O)OP(=O)(O)OP(=O)(O)O)CC3O)c2n1 (stereo not given)
0.0018 | 0.0014 | Nc1nc(O)c2ncn(COC(CO)COP(=O)(O)OP(=O)(O)OP(=O)(O)O)c2n1 (stereo not given)
0.05 | 0.08 | Nc1nc(O)c2ccn(C3O[C@@H](COP(=O)(O)OP(=O)(O)OP(=O)(O)O)[C@H](O)[C@@H]3O)c2n1 (stereo not given in full)
0.0011 | 0.0012 | Nc1nc2c(ncn2COCCOP(=O)(O)OP(=O)(O)OP(=O)(O)O)c(=O)[nH]1
0.002 | 0.0024 | CN1CN(C2O[C@@H](COP(=O)(O)OP(=O)(O)OP(=O)(O)O)[C@H](O)[C@@H]2O)c2nc(N)nc(O)c21 (stereo not given in full)
1.2 | 1.1 | Nc1nc(O)c2ncn([C@H]3O[C@@H](COP(=O)(O)OP(=O)(O)OP(=O)(O)O)[C@H](O)[C@@H]3O)c2n1
0.18 | 0.28 | Nc1nc2c(ncn2[C@H]2CC[C@@H](COP(=O)(O)OP(=O)(O)OP(=O)(O)O)O2)c(=O)[nH]1
2.1 | 2.28 | O=P(O)(O)OP(=O)(O)OP(=O)(O)OC[C@@H]1OC(n2cnc3c(O)nc(Nc4ccc(Br)cc4)nc32)[C@@H](O)[C@H]1O (stereo not given in full)
1.34 | 1.14 | Cc1ccc(Nc2nc(O)c3ncn(C4O[C@@H](COP(=O)(O)OP(=O)(O)OP(=O)(O)O)[C@H](O)[C@@H]4O)c3n2)cc1 (stereo not given in full)
0.68 | 0.59 | CCCCNc1nc(O)c2ncn(C3O[C@@H](COP(=O)(O)OP(=O)(O)OP(=O)(O)O)[C@H](O)[C@@H]3O)c2n1 (stereo not given in full)
2.38 | 1.77 | O=P(O)(O)OP(=O)(O)OP(=O)(O)OC[C@@H]1OC(n2cnc3c(O)nc(Nc4ccc(F)cc4)nc32)[C@@H](O)[C@H]1O (stereo not given in full)
6 | 3.3 | CCCCc1ccc(Nc2nc(O)c3ncn(C4O[C@@H](COP(=O)(O)OP(=O)(O)OP(=O)(O)O)[C@H](O)[C@@H]4O)c3n2)cc1 (stereo not given in full)
0.05 | 0.04 | O=P(O)(O)OP(=O)(O)OP(=O)(O)OC[C@@H]1OC(n2cnc3c(O)nc(Br)nc32)[C@@H](O)[C@H]1O (stereo not given in full)
